Screening results: PubChem BioAssay, several laboratories
In the library only some 1.2% were active in any assay of this set; here they are far more common.
SR-BI DiI inh: inhibitors of SR-BI mediated HDL lipid uptake, primary screen, ldlA[mSR-BI] cells, fluorescence, single point; Scavenger receptor class B member 1 (Mus musculus), Q61009; ldlA[mSR-BI] CHO cells, DiI-HDL uptake fluorescence, 3 h; inhibition, % at 12.5 µM; 320,000 tested, 0.96% active; AID 488896, 2010;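 active = mean replicate inhibition of at least 70% and a set share of replicates each scoring 70 or more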;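 also: 0% = median of neutral control wells and 100% = median of positive control wells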
Target sequence (Q61009 whole entry, looked up): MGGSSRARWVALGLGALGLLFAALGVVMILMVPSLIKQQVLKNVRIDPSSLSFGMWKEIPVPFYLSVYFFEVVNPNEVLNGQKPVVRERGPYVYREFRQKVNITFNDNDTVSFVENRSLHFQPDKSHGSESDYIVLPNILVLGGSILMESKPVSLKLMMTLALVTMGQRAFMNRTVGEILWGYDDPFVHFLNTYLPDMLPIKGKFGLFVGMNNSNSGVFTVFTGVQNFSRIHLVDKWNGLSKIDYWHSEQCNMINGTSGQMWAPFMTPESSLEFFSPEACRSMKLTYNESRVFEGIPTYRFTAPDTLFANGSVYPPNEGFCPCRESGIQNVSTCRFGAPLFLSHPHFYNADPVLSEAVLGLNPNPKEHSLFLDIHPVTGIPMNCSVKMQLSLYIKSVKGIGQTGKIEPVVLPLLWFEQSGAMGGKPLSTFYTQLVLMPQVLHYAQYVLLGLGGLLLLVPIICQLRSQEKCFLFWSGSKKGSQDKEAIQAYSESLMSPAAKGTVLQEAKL
CaV13 FRET inh: Primary screen for inhibitors of IQ motif and Ca2+-dependent inactivation inhibitor domain binding in CACNA1D, Förster resonance energy transfer in living cells, …. AID 743397. HEK cells, CFP/YFP FRET ICDI-IQ, plate reader, 10 min; percent FRET-ratio fall versus neutral wells. inhibition, % at 12.3 µM. 340,000 tested, 0.098% active;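 active = mean replicate inhibition of at least 30% and at least 1% of replicates passing that level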;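 also: 0% = median of the neutral control wells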
FN deposition inh: inhibitors of fibronectin matrix deposition, primary screen, AH1F cells, Alexa488-fibronectin fluorescence, plate reader; AH1F fibroblasts, overnight; inhibition, % at 12.6 µM; 350,000 tested, 0.086% active; AID 743247, 2014;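 active = mean inhibition across replicates of 30% or more, regardless of how many single replicates reach that level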;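 also: positive control wells lacked labelled fibronectin entirely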
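Material: AH1F fibroblast monolayer depositing Alexa488-labelled fibronectin into matrix / Amount: 10000 AH1F cells per well / Signal: fluorescence 485/525 nm / Medium: DMEM, 2% serum / Compound: single dose, pinned / Incubation: 1 h cell adhesion before compound, then overnight fibronectin incubation / Reagent: Alexa488-FN, 24 nM final / Read-out: inhibition of fibronectin deposition signal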
SR-BI DiI-HDL act: activators of SR-BI mediated DiI-HDL uptake, primary screen, ldlA[mSR-BI] CHO cells, DiI fluorescence; activation, % at 12.5 µM; 3 h; 100 = double the neutral-control signal; 320,000 tested, 0.096% active; AID 504775, 2011;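 active = mean replicate activation of at least 60% and every replicate at or above 60%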;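 also: 0% = median plate neutral-control signal and 100% = twice that signal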
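Material: SR-BI-overexpressing, LDLR-lacking CHO cells; schedule: compound exposure 3 h, 37 °C; reagent: DiI-labelled HDL at 10 µg/mL final; technique: bottom-read fluorescence, 550/595 nm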
Efflux pump inh: inhibitors of Candida efflux pumps in yeast, primary screen, S. cerevisiae, Nile Red, multiplex; inhibition, % at 10 µM; AID 485275, 2010; 330,000 tested, 0.44% active; S. cerevisiae Candida pump triplex;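 active = plate passing quality check with inhibition over a set limit, or well fluorescence over plate mean plus 4 SD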;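 also: Nile Red retained in pooled yeast measured as flow cytometry median fluorescence; 0% = buffer negative control and 100% = Enniatin B positive control; higher means more Nile Red kept so more efflux inhibition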
* marks the source's active call; other numbers are inactive results; nt = no result given; + = active, no number.

SMILES	SR-BI DiI inh	CaV13 FRET inh	FN deposition inh	SR-BI DiI-HDL act	Efflux pump inh
COc1cc(/C=N/NC(=S)Nc2cccc(S(=O)(=O)N(C)C)c2)ccc1O	71*	-5	1	-71	1
CCOc1ccc(NC(=O)CN(C)C(=O)c2cccc3ccccc23)cc1OCC	78*	-7	1	-78	nt
CCOC(=O)c1c(-c2ccc(-c3ccccc3)cc2)csc1NC(=O)c1cccc(N2C(=O)CCC2=O)c1	72*	-18	1	-72	0
CCOC(=O)c1c(NC(=S)Nc2cccc(C)c2)sc2c1CC(C)(C)SC2	87*	-4	-16	-87	0
CCCNC(=O)N1CC2(C1)[C@H](c1ccccc1)[C@@H](CO)N2CC1CC1	nt	nt	-7	nt	nt
CNNC(=S)NC1CC2CC1C1C=CCC21 (configuration not stated)	10	41*	0	-10	0
CCCC(=O)Nc1nc(C)c(-c2csc(Nc3cc(OC)ccc3OC)n2)s1	94*	-7	-6	-94	0
COc1ccc([N+](=O)[O-])cc1N/C(=N/S(=O)(=O)c1ccccc1)c1ccccc1	73*	-6	-5	-73	0
Cn1cnc(CCNC(=O)C[C@@H]2CC[C@H]3[C@@H](COC[C@@H](O)CN3C(=O)Nc3ccc(F)cc3)O2)c1	nt	nt	4	nt	nt
CO[C@H]1CN(C)C(=O)c2ccc(NS(=O)(=O)c3ccccc3)cc2OC[C@@H](C)N(Cc2cccnc2)C[C@H]1C	nt	nt	-6	nt	nt
O=C(O)c1sccc1S(=O)(=O)c1ccccc1	-9	nt	nt	9	0
COc1cc2sc3cc(NCC[C@@H]4CCCN4C)ccc3c(=O)c2cc1OC	63	36*	-10	-63	0
C[C@@H]1CN([C@H](C)CO)C(=O)c2cc(-c3ccc(C#N)cc3)cnc2O[C@@H]1CN(C)C(=O)Nc1ccc(F)cc1	nt	nt	4	nt	nt
CN(c1cccc(NC(=O)CN(c2ccc(F)cc2)S(C)(=O)=O)c1)S(C)(=O)=O	-11	-2	-2	11	0
O=C(c1cc2c(c(-c3cccc(Br)c3)n1)[C@@H](CCO)NC2)N1CCCCC1	nt	nt	5	nt	nt
Cc1ccc(-c2sc(C(=O)NN)c(C)c2C#N)cc1	92*	2	13	-92	0
COc1ccc(NC(=O)C2CC(c3c(F)cccc3Cl)=NO2)cc1OC (configuration not stated)	22	-3	3	-22	0
CC1=C(C(=O)N2CCN(c3cc(C)ccc3C)CC2)C2(CCCCC2)OC1=O	-17	47*	-3	17	0
C[C@H]1CN([C@@H](C)CO)C(=O)Cc2cc(NC(=O)Cc3ccccc3)ccc2O[C@@H]1CN(C)Cc1ccc2c(c1)OCO2	nt	nt	-5	nt	nt
Cc1cccc(OCC(=O)Nc2ccc(N3CCCC3)cc2)c1C	71*	-8	nt	-71	0
COCCNC(=O)C[C@H]1CC[C@@H]2[C@@H](COc3ccc(NC(=O)Cc4ccccc4)cc3C(=O)N2C)O1	nt	nt	4	nt	nt
COc1ccccc1-c1cnn2c(NC3CCCC3)cc(C)nc12	86*	-10	11	-86	0
COc1cc(OC)c(C#N)c(S(=O)(=O)Cc2ccccc2)c1	21	-5	nt	-21	0
COc1ccc(C(=O)c2sc3nc(-c4ccc(OC)cc4)ccc3c2N)cc1	35	134*	nt	-35	1
Cc1c(C)c2ccc(OCC(=O)N3CCN(C(=O)C4COc5ccccc5O4)CC3)cc2oc1=O (configuration not stated)	88*	-3	-3	-88	0
SMILES	SR-BI DiI inh	CaV13 FRET inh	FN deposition inh	SR-BI DiI-HDL act	Efflux pump inh
O=c1oc2cc(O)ccc2cc1-c1nc2ccccc2o1	nt	38*	-21	nt	nt
CCC(=O)Nc1ccc2c(c1)OC[C@H](C)N(CCC(F)(F)F)C[C@H](C)[C@@H](OC)CN(C)C2=O	nt	nt	-1	nt	nt
Cn1c(-c2ccccc2)cc2ccccc21	15	-1	-6	-15	0
CCCCOC(=O)C[N+](C)(C)CCOC1CC2CCC1(C)C2(C)C (configuration not stated)	-36	1	-17	36	0
C[C@@H]1CCCCO[C@H](CN(C)S(=O)(=O)c2cccs2)[C@@H](C)CN([C@@H](C)CO)C(=O)c2cc(NS(=O)(=O)c3cccs3)ccc2O1	nt	nt	-6	nt	nt
COc1ccc(NC(=O)N2CCCCN3[C@H](CO)[C@@H](c4ccc(C#Cc5ccccn5)cc4)[C@H]3C2)cc1	nt	nt	-6	nt	nt
CCOc1ccc(C(=O)c2cc3ccc(O)cc3oc2=O)cc1	-3	90*	6	3	0
Cc1noc(C)c1NC(=O)Nc1ccc2c(c1)C(=O)N([C@H](C)CO)C[C@@H](C)[C@H](CN(C)C(=O)Nc1ccc(F)cc1)OCCCC[C@H](C)O2	nt	nt	2	nt	nt
CC(=O)c1c(C)[nH]c(C(=O)Nc2cccc(S(=O)(=O)N3CCCC3)c2)c1C	74*	-16	1	-74	0
CCOc1ccc(C(=O)NCC(=O)NCCSc2ccc(Br)cc2)cc1OCC	87*	-15	-6	-87	nt
COC(=O)c1ccc(N2C(=O)CC(N(C)Cc3ccccc3)C2=O)cc1 (configuration not stated)	-4	nt	nt	4	0
O=C1C(=C(I)I)c2ccccc2-c2ccccc21	7	-6	55*	-7	nt
O=C(CC1C[C@H](C(=O)N2CCOCC2)[C@@]2(CCC3CCCC3)c3[nH]c4ccccc4c3CCN2C1=O)NCc1cccc(C(F)(F)F)c1 (some centres not stated)	-107	-7	0	107*	nt
Cc1ccc(C(=O)N2CCN(c3ccccc3)CC2)cc1S(=O)(=O)N1CCCC1	1	nt	nt	-1	0
CCCNC(=O)Nc1ccc2c(c1)C(=O)N(C)C[C@H](OC)[C@H](C)CN(CCC(F)(F)F)[C@H](C)CO2	nt	nt	2	nt	nt
OCCN(CCO)c1ncnc2c1sc1nc(N3CCOCC3)c3c(c12)CCCC3	5	-4	18*	-5	0
COc1ccc(C(=O)N/C(=C\c2cn(S(=O)(=O)N(C)C)c3ccccc23)C(=O)NC(C)C)cc1	2	14	3	-2	0
Cc1ccc([N+](=O)[O-])cc1S(=O)(=O)Nc1ccc(O)c(Sc2ncn[nH]2)c1	-4	nt	nt	4	0
C[C@H]1CN([C@@H](C)CO)C(=O)c2ccccc2-c2ccccc2CO[C@@H]1CN(C)S(C)(=O)=O	nt	nt	-18	nt	nt
